# Measurements collected from several papers.
# Lines come from different studies, so protocols differ.
# Cell line: NCI-H460
# Read-out: cell growth or viability
SMILES,method,concentration,time,measurement,result
COc1ccc(C(=O)/C=C/c2cccc(Cl)c2)cc1S(N)(=O)=O,SRB,10 µM,,inhibition,97%
CS(=O)(=O)CCNCc1ccc(-c2ccc3ncnc(Nc4ccc(OCc5cccc(F)c5)c(Cl)c4)c3c2)o1,MTT,,72 h,EC50,32000 nM
COc1cc(N(C)CCN(C)C)c(NC(=O)C=C(C)C)cc1Nc1nc(Nc2cnn(C)c2)c2sccc2n1,MTT,,,IC50,1320 nM
Cc1cc(C)n(C(=S)[S][Au][PH](CCCCCC[PH]([Au][S]C(=S)n2nc(C)cc2C)(c2ccccc2)c2ccccc2)(c2ccccc2)c2ccccc2)n1,SRB,,,GI50,638 nM
COc1ccc(-c2ccc(-c3ccc(C(=N)N)nc3)s2)cc1,SRB,,,GI50,520 nM
CCCc1n(Cc2ccc3ccccc3n2)cc[n+]1Cc1ccc2ccccc2c1,SRB,,,TGI,10600 nM
C=CC(=O)Nc1cc(Nc2nc(N3CCc4sccc4C3)c3cccnc3n2)c(OC)cc1N1CCN(C(C)=O)CC1,MTT,,,IC50,> 50000 nM
COc1ccc(C(=O)/C=C/c2ccc(Cl)c(Cl)c2)cc1S(N)(=O)=O,SRB,,48 h,GI50,2800 nM
C=CC(=O)Nc1cc(Nc2nc(N3CCc4sccc4C3)c3cccnc3n2)c(OC)cc1N(C)C,MTT,,,IC50,> 50000 nM
CCCc1n(Cc2ccc3ccccc3n2)cc[n+]1Cc1ccc2ccccc2n1,SRB,,,TGI,11700 nM
COc1ccc(C(=O)/C=C/c2cccc(Cl)c2Cl)cc1S(N)(=O)=O,SRB,,48 h,GI50,1900 nM
C/C=C/C(=O)Nc1cc(Nc2nc(Nc3cnn(C)c3)c3sccc3n2)c(OC)cc1N(C)CCN(C)C,MTT,,,IC50,> 50000 nM
COc1ccc(-c2ccc(-c3ccc(C(=N)N)nc3)s2)cc1Cl,SRB,,,GI50,1800 nM
c1ccc(-c2n(Cc3ccc4ccccc4c3)cc[n+]2Cc2ccc3ccccc3c2)cc1,SRB,,,TGI,2870 nM
COc1ccc(C(=O)/C=C/c2cccc3ccccc23)cc1S(N)(=O)=O,SRB,,48 h,GI50,1800 nM
C=C(Cl)C(=O)Nc1cc(Nc2nc(Nc3cnn(C)c3)c3sccc3n2)c(OC)cc1N1CCN(C)CC1,MTT,,,IC50,239 nM
COc1ccc(C(=O)/C=C/c2cc3c(cc2Br)OCO3)cc1S(N)(=O)=O,SRB,10 µM,,inhibition,100%
C=CC(=O)Nc1cc(Nc2nc(N3CCc4sccc4C3)c3cccnc3n2)c(OC)cc1N1CCOCC1,MTT,,,IC50,> 50000 nM
COc1ccc(C(=O)/C=C/c2ccc3ccccc3c2)cc1S(N)(=O)=O,SRB,10 µM,,inhibition,98%
CCc1n(Cc2ccc3ccccc3n2)cc[n+]1Cc1ccc2ccccc2n1,SRB,,,TGI,11900 nM
